Values after ≈ are worked out from the molar mass of the structure shown.
What was measured:
[1] = molecular target: DNA gyrase (Staphylococcus aureus, UniProt P0A0K8+P20831); assay: Inhibition of Staphylococcus aureus DNA gyrase supercoiling incubated for 30 mins in presence of ATP; assay type: protein-complex assay
Procedure, shortened: (§1)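 Gyrase supercoiling plate assay (triplex capture on streptavidin plates with immobilized biotinylated oligonucleotide): 1.5 U enzyme, 0.75 µg relaxed pNO1 plasmid, inhibitor in 10% DMSO/0.008% Tween-20, 37 °C 30 min, 30 µl. Buffer for E. coli: 35 mM Tris pH 7.5, 1 mM ATP; S. aureus: 40 mM HEPES-KOH pH 7.6, 2 mM ATP, 500 mM K-glutamate. Diamond dye fluorescence (ex 495/em 537 nm). Pre-screen 100 and 1 µM; IC50 from seven concentrations by four-parameter fit, mean of two runs.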

[2] = molecular target: DNA gyrase (Escherichia coli, UniProt P0AES4+P0AES6); assay: Inhibition of Escherichia coli DNA gyrase supercoiling incubated for 30 mins in presence of ATP; assay type: protein-complex assay; procedure, shortened: as §1
[3] = molecular target: Topoisomerase IV (Staphylococcus aureus, UniProt P0C1S7+P0C1U9); assay: Inhibition of Staphylococcus aureus DNA topoisomerase 4 relaxation activity measured for 30 mins; assay type: protein-complex assay
Sequence of Topoisomerase IV (P0C1U9 whole entry): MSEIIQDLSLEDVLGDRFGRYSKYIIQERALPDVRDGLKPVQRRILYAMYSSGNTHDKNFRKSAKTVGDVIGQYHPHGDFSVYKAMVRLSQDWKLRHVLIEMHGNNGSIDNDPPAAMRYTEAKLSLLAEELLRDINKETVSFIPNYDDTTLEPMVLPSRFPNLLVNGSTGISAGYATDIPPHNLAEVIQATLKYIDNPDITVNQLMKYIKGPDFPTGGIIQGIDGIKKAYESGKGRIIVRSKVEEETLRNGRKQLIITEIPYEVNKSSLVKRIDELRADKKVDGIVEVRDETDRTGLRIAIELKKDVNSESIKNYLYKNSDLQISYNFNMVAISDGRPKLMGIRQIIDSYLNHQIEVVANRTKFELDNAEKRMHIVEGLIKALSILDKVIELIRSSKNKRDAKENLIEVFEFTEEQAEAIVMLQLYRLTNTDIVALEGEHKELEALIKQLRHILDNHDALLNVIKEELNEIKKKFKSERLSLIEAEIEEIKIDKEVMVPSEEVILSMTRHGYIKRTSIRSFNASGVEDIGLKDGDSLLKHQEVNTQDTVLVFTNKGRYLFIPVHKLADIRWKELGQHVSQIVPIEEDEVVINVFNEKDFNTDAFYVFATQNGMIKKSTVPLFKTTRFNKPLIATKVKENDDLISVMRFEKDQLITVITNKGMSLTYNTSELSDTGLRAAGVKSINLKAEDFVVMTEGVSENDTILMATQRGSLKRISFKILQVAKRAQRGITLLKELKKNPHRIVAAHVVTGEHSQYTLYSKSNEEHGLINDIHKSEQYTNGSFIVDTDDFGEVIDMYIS
Sequence of Topoisomerase IV (P0C1S7 whole entry): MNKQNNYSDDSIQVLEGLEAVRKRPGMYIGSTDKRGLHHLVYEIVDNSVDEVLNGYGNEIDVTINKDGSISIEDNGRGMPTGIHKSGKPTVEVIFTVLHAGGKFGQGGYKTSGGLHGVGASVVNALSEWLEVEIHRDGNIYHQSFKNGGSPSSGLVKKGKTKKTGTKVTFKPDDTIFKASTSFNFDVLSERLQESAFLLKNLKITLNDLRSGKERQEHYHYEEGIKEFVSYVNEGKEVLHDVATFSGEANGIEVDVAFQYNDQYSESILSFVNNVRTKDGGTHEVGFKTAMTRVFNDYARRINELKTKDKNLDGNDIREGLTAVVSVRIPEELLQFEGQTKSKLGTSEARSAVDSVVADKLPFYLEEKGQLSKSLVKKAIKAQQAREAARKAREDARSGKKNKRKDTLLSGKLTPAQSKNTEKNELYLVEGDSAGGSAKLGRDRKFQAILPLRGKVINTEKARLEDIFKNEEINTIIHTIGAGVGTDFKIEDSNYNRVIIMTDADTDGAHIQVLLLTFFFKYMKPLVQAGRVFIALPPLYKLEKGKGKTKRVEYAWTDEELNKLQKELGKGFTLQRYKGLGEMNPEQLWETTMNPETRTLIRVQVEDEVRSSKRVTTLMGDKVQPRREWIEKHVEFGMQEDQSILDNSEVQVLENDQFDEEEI
Procedure, shortened: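 TopoIV relaxation plate assay: 1.5 U enzyme with 0.75 µg supercoiled pNO1 plasmid, inhibitor in 10% DMSO/0.008% Tween-20, 37 °C 30 min; E. coli buffer 40 mM HEPES-KOH pH 7.6 with 1 mM ATP, S. aureus buffer 50 mM Tris pH 7.5 with 1.5 mM ATP.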

[4] = Inhibition of Escherichia coli DNA topoisomerase 4 relaxation activity measured for 30 mins
Procedure, shortened: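 TopoIV relaxation plate assay: 1.5 U enzyme with 0.75 µg supercoiled pNO1 plasmid, inhibitor in 10% DMSO/0.008% Tween-20, 37 °C 30 min; E. coli buffer 40 mM HEPES-KOH pH 7.6 with 1 mM ATP, S. aureus buffer 50 mM Tris pH 7.5 with 1.5 mM ATP. Triplex capture, Diamond dye fluorescence 495/537 nm.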

[5] = molecular target: DNA topoisomerase 2-alpha (Homo sapiens) (UniProt P11388); assay: Inhibition of human DNA topoisomerase 2-alpha assessed as residual activity at 100 uM incubated for 30 mins relative to control
Sequence of DNA topoisomerase 2-alpha (Homo sapiens) (P11388 whole entry): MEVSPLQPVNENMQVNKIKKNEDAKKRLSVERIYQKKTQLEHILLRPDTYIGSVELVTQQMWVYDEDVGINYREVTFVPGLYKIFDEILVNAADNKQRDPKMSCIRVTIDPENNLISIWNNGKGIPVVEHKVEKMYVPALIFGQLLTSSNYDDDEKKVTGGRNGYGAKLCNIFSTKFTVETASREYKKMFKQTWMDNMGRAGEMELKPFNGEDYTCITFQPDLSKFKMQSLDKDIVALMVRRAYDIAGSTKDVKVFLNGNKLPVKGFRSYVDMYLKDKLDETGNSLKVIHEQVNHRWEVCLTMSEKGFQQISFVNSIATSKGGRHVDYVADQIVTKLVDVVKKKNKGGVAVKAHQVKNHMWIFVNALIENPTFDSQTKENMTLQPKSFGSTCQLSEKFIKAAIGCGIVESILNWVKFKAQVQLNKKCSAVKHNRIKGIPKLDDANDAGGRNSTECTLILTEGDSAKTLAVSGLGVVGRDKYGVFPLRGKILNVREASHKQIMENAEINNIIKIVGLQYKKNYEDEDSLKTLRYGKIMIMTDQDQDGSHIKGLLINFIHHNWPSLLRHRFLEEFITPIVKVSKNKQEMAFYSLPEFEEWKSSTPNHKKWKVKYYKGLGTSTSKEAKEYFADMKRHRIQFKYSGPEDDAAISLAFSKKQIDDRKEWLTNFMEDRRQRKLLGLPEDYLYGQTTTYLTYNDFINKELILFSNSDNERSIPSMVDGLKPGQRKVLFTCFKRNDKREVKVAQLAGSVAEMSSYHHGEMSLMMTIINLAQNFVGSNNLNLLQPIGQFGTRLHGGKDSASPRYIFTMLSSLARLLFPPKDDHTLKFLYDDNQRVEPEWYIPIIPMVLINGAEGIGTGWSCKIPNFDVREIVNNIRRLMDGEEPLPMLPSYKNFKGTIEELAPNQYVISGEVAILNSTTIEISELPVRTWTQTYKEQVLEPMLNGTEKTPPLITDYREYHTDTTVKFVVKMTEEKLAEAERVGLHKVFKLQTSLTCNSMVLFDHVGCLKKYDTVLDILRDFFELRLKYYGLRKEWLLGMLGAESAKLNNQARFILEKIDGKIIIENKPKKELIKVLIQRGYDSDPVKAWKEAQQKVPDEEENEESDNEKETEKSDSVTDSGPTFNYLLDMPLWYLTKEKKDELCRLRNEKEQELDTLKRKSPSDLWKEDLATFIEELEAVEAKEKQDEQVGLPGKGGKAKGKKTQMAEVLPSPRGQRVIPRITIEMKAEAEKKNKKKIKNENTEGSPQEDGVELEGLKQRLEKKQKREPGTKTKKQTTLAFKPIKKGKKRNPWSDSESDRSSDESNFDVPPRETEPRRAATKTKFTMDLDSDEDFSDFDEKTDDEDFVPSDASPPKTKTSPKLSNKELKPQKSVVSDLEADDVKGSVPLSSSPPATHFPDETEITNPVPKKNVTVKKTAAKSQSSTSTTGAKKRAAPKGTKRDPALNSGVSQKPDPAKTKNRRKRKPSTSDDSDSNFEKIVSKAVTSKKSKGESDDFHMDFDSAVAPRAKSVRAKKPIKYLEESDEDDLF

[6] = molecular target: Voltage-gated inwardly rectifying potassium channel KCNH2 (Homo sapiens, UniProt Q12809); assay: Inhibition of hERG fluorescence polarization assay; assay type: toxicity
[7] = tested on: HepG2; assay: Cytotoxicity against human HepG2 cells assessed as inhibition of cell growth at 50 uM incubated for 72 hrs by […]; assay type: functional; parameters: scale not given: the % may be the effect or the level left
Procedure, shortened: (§2)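 HepG2 in DMEM with 10% FBS, 2 mM glutamine, penicillin/streptomycin, 37 °C, 5% CO₂; seeded 8,000 cells/well, attached overnight, then treated 1.25–100 µM or vehicle for 72 h. Metabolic activity by CellTiter 96 Aqueous One (MTS) absorbance 492 nm.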

[8] = tested on: Escherichia coli; assay: Antimicrobial activity against multidrug-resistant Escherichia coli assessed as reduction in bacterial growth incubated for 20 hrs by broth microdilution analysis; assay type: functional
Procedure, shortened: (§3)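 MIC was determined by broth microdilution per CLSI/EUCAST. Inoculum was 10^5 CFU/mL in cation-adjusted Mueller-Hinton broth with TES, with compounds in DMSO, incubated 20 h at 35 °C. MIC was read visually as the lowest concentration without turbidity. Tetracycline was the plate control.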

[9] = tested on: Staphylococcus aureus; assay: Antimicrobial activity against Staphylococcus aureus ATCC 29213 assessed as reduction in bacterial growth incubated for 20 hrs by broth microdilution analysis; assay type: functional; procedure, shortened: as §3
[10] = tested on: Escherichia coli; assay: Antimicrobial activity against Escherichia coli ATCC 25922 assessed as reduction in bacterial growth incubated for 20 hrs by broth microdilution analysis; assay type: functional
[11] = tested on: Escherichia coli; assay: Antimicrobial activity against Escherichia coli D22 assessed as reduction in bacterial growth incubated for 20 hrs by broth microdilution analysis; assay type: functional
[12] = tested on: Escherichia coli; assay: Antimicrobial activity against Escherichia coli N43 assessed as reduction in bacterial growth incubated for 20 hrs by broth microdilution analysis; assay type: functional
[13] = tested on: Staphylococcus aureus; assay: Antimicrobial activity against cefoxitin/ciprofloxacin/clindamycin/erythromycin/tetracycline/thiamulin/trimethoprim-resistant Staphylococcus aureus assessed as reduction in bacterial growth incubated for 20 hrs by broth microdilution analysis; assay type: functional; procedure, shortened: as §3
[14] = tested on: Staphylococcus aureus; assay: Antimicrobial activity against cefoxitin/gentamicin/kanamycin/rifampicin/streptomycin/sulfamethoxazole/tetracycline-resistant Staphylococcus aureus assessed as reduction in bacterial growth incubated for 20 hrs by broth microdilution analysis; assay type: functional; procedure, shortened: as §3
[15] = tested on: Staphylococcus aureus; assay: Antimicrobial activity against multidrug-resistant Staphylococcus aureus assessed as reduction in bacterial growth incubated for 20 hrs by broth microdilution analysis; assay type: functional; procedure, shortened: as §3
[16] = tested on: Klebsiella pneumoniae; assay: Antimicrobial activity against Klebsiella pneumoniae assessed as reduction in bacterial growth incubated for 20 hrs by broth microdilution analysis; assay type: functional
[17] = Antimicrobial activity against Salmonella alachua RDK 030c assessed as reduction in bacterial growth incubated for 20 hrs by broth microdilution analysis; assay type: functional
[18] = tested on: Pseudomonas aeruginosa; assay: Antimicrobial activity against Pseudomonas aeruginosa RDK 184 assessed as reduction in bacterial growth incubated for 20 hrs by broth microdilution analysis; assay type: functional
[19] = tested on: Enterococcus faecalis; assay: Antimicrobial activity against Enterococcus faecalis DRK 057 assessed as reduction in bacterial growth incubated for 20 hrs by broth microdilution analysis; assay type: functional
[20] = tested on: Acinetobacter baumannii; assay: Antimicrobial activity against Acinetobacter baumannii assessed as reduction in bacterial growth incubated for 20 hrs by broth microdilution analysis; assay type: functional
[21] = tested on: hERG; assay: Selectivity index, ratio of IC50 for inhibition of hERG fluorescence polarization assay to MIC for antimicrobial activity against Staphylococcus aureus ATCC 29213 assessed as reduction in bacterial growth; assay type: toxicity; conditions: human; read-out: Selectivity Index
[22] = tested on: hERG; assay: Selectivity index, ratio of IC50 for inhibition of hERG fluorescence polarization assay to MIC for antimicrobial activity against multidrug-resisitant Staphylococcus aureus assessed as reduction in bacterial growth; assay type: toxicity; conditions: human; read-out: Selectivity Index
[23] = tested on: HepG2; assay: Cytotoxicity against human HepG2 cells assessed as inhibition of cell growth incubated for 72 hrs by […]; assay type: functional, cell-based; conditions: HepG2, 72 h; procedure, shortened: as §2
[24] = Acute toxicity in zebrafish embryos assessed as lethal concentration compound administered from 6 hrs post fertilization and measured after 120 hrs post fertilization; parameters: species or system Danio rerio; conditions: in vivo
Procedure, shortened: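 Wild-type AB zebrafish embryos in E3 medium at 28 °C were exposed by immersion from 6 hpf to 0.39–25 µg/mL (top dose 12.5 µg/mL for one compound), with DMSO at most 0.25%. Controls were 0.25% DMSO and 25 µg/mL doxorubicin. Embryos were inspected daily for death and toxicity signs through 120 hpf. Runs were in triplicate, with 24 embryos per concentration.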

Sequence of DNA gyrase (Staphylococcus aureus, UniProt P0A0K8+P20831) (P0A0K8 whole entry): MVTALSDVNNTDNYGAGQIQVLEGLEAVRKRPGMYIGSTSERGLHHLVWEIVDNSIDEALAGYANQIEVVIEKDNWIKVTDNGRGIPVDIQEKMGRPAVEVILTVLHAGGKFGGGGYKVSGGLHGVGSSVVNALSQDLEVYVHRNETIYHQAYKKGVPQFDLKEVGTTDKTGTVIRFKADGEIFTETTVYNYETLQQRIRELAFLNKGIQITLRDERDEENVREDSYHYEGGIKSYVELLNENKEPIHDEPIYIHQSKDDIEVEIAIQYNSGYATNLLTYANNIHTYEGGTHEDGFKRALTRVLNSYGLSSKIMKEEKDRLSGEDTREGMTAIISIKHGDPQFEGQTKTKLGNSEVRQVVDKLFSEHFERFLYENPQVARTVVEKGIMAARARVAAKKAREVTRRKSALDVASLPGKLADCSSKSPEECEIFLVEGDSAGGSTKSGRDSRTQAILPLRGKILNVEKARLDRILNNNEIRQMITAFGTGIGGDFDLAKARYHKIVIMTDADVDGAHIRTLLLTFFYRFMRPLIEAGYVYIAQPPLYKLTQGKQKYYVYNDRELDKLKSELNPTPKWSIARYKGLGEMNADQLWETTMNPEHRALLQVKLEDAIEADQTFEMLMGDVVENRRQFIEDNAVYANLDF
Sequence of DNA gyrase (Staphylococcus aureus, UniProt P0A0K8+P20831) (P20831 whole entry): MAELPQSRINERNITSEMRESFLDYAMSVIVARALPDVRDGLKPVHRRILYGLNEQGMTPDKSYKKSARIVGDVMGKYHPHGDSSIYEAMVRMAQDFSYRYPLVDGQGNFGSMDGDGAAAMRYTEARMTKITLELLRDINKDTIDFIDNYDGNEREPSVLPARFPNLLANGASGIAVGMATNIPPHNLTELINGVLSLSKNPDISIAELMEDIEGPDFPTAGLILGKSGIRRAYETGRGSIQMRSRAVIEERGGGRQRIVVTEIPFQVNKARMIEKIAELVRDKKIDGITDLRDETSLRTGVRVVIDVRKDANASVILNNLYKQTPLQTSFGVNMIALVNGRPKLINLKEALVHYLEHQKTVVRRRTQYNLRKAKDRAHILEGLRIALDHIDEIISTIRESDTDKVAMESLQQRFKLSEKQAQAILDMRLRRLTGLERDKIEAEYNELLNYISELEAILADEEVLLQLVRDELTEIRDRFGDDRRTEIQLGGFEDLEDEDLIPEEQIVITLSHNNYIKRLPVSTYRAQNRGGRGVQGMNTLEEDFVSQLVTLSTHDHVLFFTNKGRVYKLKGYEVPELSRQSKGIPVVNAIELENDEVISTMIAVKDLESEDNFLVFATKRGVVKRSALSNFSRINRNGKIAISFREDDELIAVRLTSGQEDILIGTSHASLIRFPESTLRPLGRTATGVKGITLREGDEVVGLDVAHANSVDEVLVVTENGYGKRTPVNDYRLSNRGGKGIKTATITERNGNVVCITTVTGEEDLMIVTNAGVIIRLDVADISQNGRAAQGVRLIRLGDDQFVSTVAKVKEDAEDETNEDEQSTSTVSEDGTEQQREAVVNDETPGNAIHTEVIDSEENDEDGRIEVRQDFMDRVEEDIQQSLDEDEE

| Compound | IC50 [1] | IC50 [2] | IC50 [3] | IC50 [4] | Activity [5] | IC50 [6] | MIC [8] | MIC [9] | MIC [10] | MIC [11] | MIC [12] | MIC [13] | MIC [14] | MIC [15] | MIC [16] | MIC [17] | MIC [18] | MIC [19] | MIC [20] | selectivity ratio [21] | also measured |
| --- | --- | --- | --- | --- | --- | --- | --- | --- | --- | --- | --- | --- | --- | --- | --- | --- | --- | --- | --- | --- | --- |
| COc1ccc2nccc(OC[C@H]3CC[C@H](NC(=O)c4ccc(I)c(F)c4)CC3)c2n1 | > 100000 nM | > 100000 nM | > 100000 nM | > 100000 nM | 99.1% | > 30000 nM | > 239 µM | 239 µM | 239 µM | 239 µM | 239 µM | 239 µM | > 239 µM | > 239 µM | > 239 µM | > 239 µM | > 239 µM | > 239 µM | > 239 µM | ≥ 0.125 | Activity [7]: 96%; selectivity ratio [22]: ≥ 0.125 |
| COc1ccc2nccc(OC[C@H]3CC[C@H](NC(=O)c4cc(F)c(Cl)c(F)c4)CC3)c2n1 | > 100000 nM | > 100000 nM | > 100000 nM | > 100000 nM | 100% | > 30000 nM | > 277 µM | 277 µM | 277 µM | 277 µM | 277 µM | 277 µM | 277 µM (≈ 128 µg/mL) | > 277 µM | > 277 µM | > 277 µM | > 277 µM | > 277 µM | > 277 µM | ≥ 0.108 | Activity [7]: 96%; selectivity ratio [22]: ≥ 0.108 |
| COc1ccc2nccc(OC[C@@H]3CC[C@@H](NC(=O)c4cc(F)c(Cl)c(F)c4)CO3)c2n1 | 445 nM | 677 nM | 579 nM | 73 nM | 101% | > 30000 nM | > 276 µM | 0.136 µM | 276 µM | 276 µM | 0.134 µM | 0.136 µM | 0.136 µM (≈ 0.0631 µg/mL) | 0.269 µM (≈ 0.125 µg/mL) | > 276 µM | > 276 µM | > 276 µM | 8.62 µM (≈ 4 µg/mL) | 276 µM | ≥ 224 | IC50 [23]: 9060 nM; selectivity ratio [22]: ≥ 224 |
| COc1ccc2nccc(OC[C@H]3CC[C@H](NC(=O)c4cc(F)c(Br)c(F)c4)CC3)c2n1 | > 100000 nM | > 100000 nM | > 100000 nM | > 100000 nM | 101% | > 30000 nM | > 64.8 µM | 253 µM | 64.8 µM | 64.8 µM | 64.8 µM | 64.8 µM | > 64.8 µM | > 64.8 µM | > 64.8 µM | > 64.8 µM | > 64.8 µM | > 64.8 µM | > 64.8 µM | ≥ 0.119 | Activity [7]: 90%; selectivity ratio [22]: ≥ 0.119 |
| COc1ccc2nccc(CCN3CCC(NC(=O)c4ccc(I)c(F)c4)CC3)c2n1 | 114 nM | 277 nM | 261 nM | 43 nM | 102% | 96 nM | > 240 µM | 0.058 µM | 240 µM | 0.468 µM | 0.234 µM | 0.234 µM | 0.058 µM (≈ 0.031 µg/mL) | 0.234 µM (≈ 0.125 µg/mL) | > 240 µM | > 240 µM | > 240 µM | 0.468 µM (≈ 0.25 µg/mL) | 240 µM | 1.65 | Activity [7]: 89%; selectivity ratio [22]: 0.41 |
| COc1ccc2nccc(CCN3CCC(NC(=O)c4cc(F)c(Cl)c(F)c4)CC3)c2n1 | 220 nM | 236 nM | 177 nM | 41 nM | 101% | 178 nM | > 278 µM | 0.137 µM | 69.4 µM | 0.542 µM | 0.135 µM | 0.271 µM | 0.137 µM (≈ 0.0631 µg/mL) | 0.271 µM (≈ 0.125 µg/mL) | > 278 µM | > 278 µM | > 278 µM | 2.17 µM (≈ 1 µg/mL) | 4.34 µM | 1.3 | Activity [7]: 84%; selectivity ratio [22]: 0.656 |
| COc1ccc2nccc(OC[C@@H]3CC[C@@H](NC(=O)c4ccc(I)c(F)c4)CO3)c2n1 | 271 nM | 358 nM | 783 nM | 92 nM | 102% | > 30000 nM | > 238 µM | 0.058 µM | 238 µM | 238 µM | 0.117 µM | 0.058 µM | 0.058 µM (≈ 0.0312 µg/mL) | 238 µM (≈ 128 µg/mL) | > 238 µM | > 238 µM | > 238 µM | > 238 µM | > 238 µM | ≥ 520 | IC50 [23]: 11200 nM; selectivity ratio [22]: ≥ 520 |
| CN(C)[C@@H]1C(O)=C(C(N)=O)C(=O)[C@@]2(O)C(O)=C3C(=O)c4c(O)cccc4[C@@](C)(O)[C@H]3C[C@@H]12 [TETRACYCLINE] |  |  |  |  |  |  | > 4 µg/mL | 0.25 µg/mL | 1 µg/mL | 1 µg/mL | 0.25 µg/mL | > 4 µg/mL |  |  | > 4 µg/mL |  |  |  | > 4 µg/mL |  |  |
| COc1ccc2nccc(CCN3CCC(NC(=O)c4cc(F)c(Br)c(F)c4)CC3)c2n1 | 108 nM | 114 nM | 84 nM | 40 nM | 102% | 122 nM | 253 µM | 0.061 µM | 63.3 µM | 0.247 µM | 0.061 µM | 0.247 µM | 0.061 µM (≈ 0.0308 µg/mL) | 0.125 µM (≈ 0.0632 µg/mL) | > 253 µM | > 253 µM | > 253 µM | 0.495 µM (≈ 0.25 µg/mL) | 3.96 µM | 1.99 | Activity [7]: 61%; selectivity ratio [22]: 0.493; LC50 at 114 h [24]: > 25 µg/mL |

From ChEMBL document CHEMBL5385870, “Amide containing NBTI antibacterials with reduced hERG inhibition, retained antimicrobial activity against gram-positive bacteria and in vivo efficacy” (Eur J Med Chem, 2023)
